Calls of active or inactive are those of the source. No cut-off for these calls is given here.
Tests used:
[1] = tested on: MGC-803; test: Induction of apoptosis in human MGC-803 cells assessed as downregulation of Mcl-1 at 20 to 60 nM incubated for 48 hrs by Western blot analysis; assay type: functional, cell-based; conditions: dose 20-60 nM
How it was run: (§1)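 Western blot on MGC-803 and SGC-7901 cells given 20, 40 and 60 nM compound or DMSO for 48 h. Denatured lysates were run on SDS-PAGE and transferred to PVDF, then probed with primary and secondary antibodies to detect apoptosis-related proteins.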

[2] = tested on: SGC-7901; test: Induction of apoptosis in human SGC-7901 cells assessed as downregulation of c-IAP2 at 20 to 60 nM incubated for 48 hrs by Western blot analysis; assay type: functional, cell-based; conditions: dose 20-60 nM
How it was run: (§2)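 Cells grown in RPMI-1640 with 10% FBS, penicillin/streptomycin at 37 °C, 5% CO2. Exposure to 20, 40 or 60 nM for 48 h alongside DMSO control. Lysates denatured, resolved by SDS-PAGE, transferred to PVDF, blocked, then probed with primary and secondary antibodies.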

[3] = tested on: MGC-803; test: Inhibition of tubulin polymerization in human MGC-803 cells assessed as decrease in filamentous structure at 20 to 60 nmol/L by DAPI staining based microscopic analysis; assay type: cell-based; conditions: dose 20-60 nmol/L
How it was run: (§3)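 Cells cultured in RPMI-1640 with 10% FBS at 37 °C, 5% CO2, treated 48 h with 20, 40 and 60 nM; stained for β-tubulin (green) and nuclei (blue) and examined by microscopy.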

[4] = tested on: SGC-7901; test: Induction of cell cycle arrest in human SGC-7901 cells assessed as downregulation of CDK1 at 20 to 60 nM incubated for 48 hrs by Western blot analysis; assay type: functional, cell-based; conditions: dose 20-60 nM; how it was run: as §2
[5] = tested on: MGC-803; test: Induction of apoptosis in human MGC-803 cells assessed as downregulation of Bcl-xl at 20 to 60 nM incubated for 48 hrs by Western blot analysis; assay type: functional, cell-based; conditions: dose 20-60 nM; how it was run: as §1
[6] = tested on: SGC-7901; test: Activation of Hippo signaling pathway in human SGC-7901 cells assessed as increase in LATS phosphorylation at 20 to 60 nM incubated for 48 hrs by Western blot analysis; assay type: cell-based; conditions: filed as activator, dose 20-60 nM
How it was run: (§4)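 Western blot on gastric cancer cells exposed to compound or DMSO at 20, 40 and 60 nM for 48 h. Cells were lysed, then the denatured lysates were separated by SDS-PAGE and transferred to PVDF. Membranes were blocked and probed with primary and then secondary antibodies. Hippo pathway proteins were detected.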

[7] = tested on: MGC-803; test: Induction of cell cycle arrest in human MGC-803 cells assessed as downregulation of Cyclin B1 at 20 to 60 nM incubated for 48 hrs by Western blot analysis; assay type: functional, cell-based; conditions: dose 20-60 nM; how it was run: as §2
[8] = tested on: SGC-7901; test: Activation of Hippo signaling pathway in human SGC-7901 cells assessed as decrease in c-MYC expression incubated for 48 hrs by Western blot analysis; assay type: cell-based; conditions: filed as activator, dose 20-60 nM; how it was run: as §4
[9] = tested on: MGC-803; test: Induction of apoptosis in human MGC-803 cells assessed as downregulation of XIAP at 20 to 60 nM incubated for 48 hrs by Western blot analysis; assay type: functional, cell-based; conditions: dose 20-60 nM; how it was run: as §1
[10] = tested on: SGC-7901; test: Activation of Hippo signaling pathway in human SGC-7901 cells assessed as decrease in Bcl-2 expression incubated for 48 hrs by Western blot analysis; assay type: cell-based; conditions: filed as activator, dose 20-60 nM; how it was run: as §4
[11] = tested on: MGC-803; test: Induction of cell cycle arrest in human MGC-803 cells assessed as increase in G2/M phase accumulation incubated for 24 hrs by PI staining based flow cytometry analysis; assay type: functional; conditions: dose 20-60 nM
How it was run: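 Cells in RPMI-1640/10% FBS at 37 °C, 5% CO2, exposed to 20, 40 and 60 nM for 24 h before flow cytometric cell-cycle distribution analysis.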

[12] = tested on: GES1; test: Cytotoxicity against human GES1 cells assessed as reduction in cell viability at 60 nmol/L incubated for 48 hrs by MTT assay; assay type: functional; conditions: GES1, read-out: INH
How it was run: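 MTT viability in gastric cell lines grown in RPMI-1640 with 10% FBS at 37 °C, 5% CO2. Compound at 20, 40 and 60 nM for 48 h, starting 24 h after seeding 5,000 cells per well. MTT for 4 h, formazan dissolved in DMSO, absorbance at 490 nm. Inhibition expressed relative to control.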

[13] = tested on: SGC-7901; test: Displacement of EBI from beta-tubulin in human SGC-7901 cells assessed as reduction in tubulin adduct formation incubated for 2 hrs followed by EBI addition and measured after 2 hrs by Western blot analysis; assay type: cell-based; conditions: dose 0.25-2.5 µM, time 4.0 hrs
How it was run: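 EBI competition assay. […] EBI was then added at […] as printed for another 2 h. Harvested cells were immunoblotted with anti-β-tubulin antibody to detect β-tubulin and the alkylated β-tubulin adduct.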

[14] = tested on: MGC-803; test: Inhibition of tubulin polymerization in human MGC-803 cells assessed as decrease in microtubule formation at 20 to 60 nmol/L by DAPI staining based microscopic analysis; assay type: cell-based; conditions: dose 20-60 nmol/L; how it was run: as §3
[15] = tested on: MGC-803; test: Induction of apoptosis in human MGC-803 cells assessed as upregulation of FADD at 20 to 60 nM incubated for 48 hrs by Western blot analysis; assay type: functional, cell-based; conditions: dose 20-60 nM; how it was run: as §1
[16] = tested on: SGC-7901; test: Activation of Hippo signaling pathway in human SGC-7901 cells assessed as downregulation of YAP at 20 to 60 nM incubated for 48 hrs by Western blot analysis; assay type: cell-based; conditions: filed as activator, dose 20-60 nM; how it was run: as §4
[17] = tested on: SGC-7901; test: Induction of apoptosis in human SGC-7901 cells assessed as upregulation of DR5 at 20 to 60 nM incubated for 48 hrs by Western blot analysis; assay type: functional, cell-based; conditions: dose 20-60 nM; how it was run: as §2
[18] = tested on: SGC-7901; test: Induction of apoptosis in human SGC-7901 cells assessed as downregulation of Mcl-1 at 20 to 60 nM incubated for 48 hrs by Western blot analysis; assay type: functional, cell-based; conditions: dose 20-60 nM; how it was run: as §1
[19] = tested on: SGC-7901; test: Induction of apoptosis in human SGC-7901 cells assessed as increase in PARP cleavage at 20 to 60 nM incubated for 48 hrs by Western blot analysis; assay type: functional, cell-based; conditions: dose 20-60 nM; how it was run: as §2
[20] = tested on: MGC-803; test: Induction of apoptosis in human MGC-803 cells assessed as increase in caspase-9 cleavage at 20 to 60 nM incubated for 48 hrs by Western blot analysis; assay type: functional, cell-based; conditions: dose 20-60 nM; how it was run: as §1
[21] = tested on: SGC-7901; test: Induction of apoptosis in human SGC-7901 cells assessed as late apoptotic cells at 60 nM incubated for 48 hrs by annexin V-FITC and PI staining based flow cytometry analysis (reference value: 2.4 %); assay type: functional
[22] = tested on: MGC-803; test: Activation of Hippo signaling pathway in human […] cells assessed as downregulation of YAP at 20 to 60 nM incubated for 48 hrs by Western blot analysis; assay type: cell-based; conditions: filed as activator, dose 20-60 nM; how it was run: as §4
[23] = tested on: MGC-803; test: Activation of Hippo signaling pathway in human […] cells assessed as decrease in c-MYC expression incubated for 48 hrs by Western blot analysis; assay type: cell-based; conditions: filed as activator, dose 20-60 nM; how it was run: as §4
[24] = tested on: SGC-7901; test: Induction of apoptosis in human SGC-7901 cells assessed as increase in caspase-3 cleavage at 20 to 60 nM incubated for 48 hrs by Western blot analysis; assay type: functional, cell-based; conditions: dose 20-60 nM; how it was run: as §2
[25] = tested on: SGC-7901; test: Inhibition of tubulin polymerization in human SGC-7901 cells assessed as decrease in microtubule formation at 20 to 60 nmol/L by DAPI staining based microscopic analysis; assay type: cell-based; conditions: dose 20-60 nmol/L; how it was run: as §3
[26] = tested on: MGC-803; test: Induction of cell cycle arrest in human MGC-803 cells assessed as upregulation of Histone-H3 Ser10 at 20 to 60 nM incubated for 48 hrs by Western blot analysis; assay type: functional, cell-based; conditions: dose 20-60 nM; how it was run: as §2

With COc1ccc(CN(C(=O)CSc2nc3ccccc3s2)c2cc(OC)c(OC)c(OC)c2)cc1O the Activity [1] was “Active”, the Activity [2] was “Active” and the Activity [3] was “Active”. The Activity [4] was “Active”, the Activity [5] was “Active” and the Activity [6] was “Active”. The Activity [7] was “Active”, the Activity [8] was “Dose-dependent effect” and the Activity [9] was “Active”. The Activity [10] was “Dose-dependent effect”, the Activity [11] was “Dose-dependent effect” and the inhibition at 0.06 µM [12] was under 20%. The inhibition [13] was “Dose-dependent effect”, the Activity [14] was “Active” and the Activity [15] was “Active”. For the same compound, the Activity [16] was “Active”, the Activity [17] was “Active” and the Activity [18] was “Active”. The Activity [19] was “Active”, the Activity [20] was “Active” and the Activity [21] was 47.3%. For the same compound, the Activity [22] was “Active”, the Activity [23] was “Dose-dependent effect” and the Activity [24] was “Active”. For the same compound, the Activity [25] was “Active” and the Activity [26] was “Active”.
